Screening data (PubChem)
STAT3 activator: STAT3 signaling activation; activation (% of control), % at 5.6 µM; U3A cells, IL-6 STAT3-luciferase reporter, luminescence; 100% = signal with IL-6 EC80 alone; 0.91% of 190,000 active; AID 871;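 active = activation above the screen-wide mean of compound activation plus 3 SD, cut at about 130% in these data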
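System – human U3A cells carrying STAT3-luciferase construct · Probe or stimulus – Interleukin-6, 33 ng/mL · Schedule – compound 1 h, then IL-6 6 h at 37 °C · Signal – luminescence from STAT3-driven luciferase reporter · Evaluation – percent of IL-6-only median luminescence · Benchmarks – IL-6-only high control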
STAT1 blocker: reduces IFN-gamma driven STAT1 reporter signal | inhibition, % at 5.5 µM | AID 920 | 0.35% of 200,000 active | NIH 3T3 STAT1-luciferase reporter, luminescence;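 active = inhibition above a set limit, the mean inhibition across all tested compounds plus 3 SD, cut at about 34% in these data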
STAT3 inh: STAT3 signaling inhibition. U3A cells, IL-6 STAT3-luciferase reporter, luminescence; host cell line lacks STAT1. inhibition, % at 5.5 µM. 0.89% of 190,000 active. AID 862;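 active = inhibition above the mean inhibition across all screened compounds plus 3 SD, cut at about 44% in these data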
STAT1 act: STAT1 signaling activation; NIH 3T3 STAT1-luciferase reporter, IFN-gamma, luminescence; 100% = IFN-gamma alone, no compound; activation (% of control), % at 5.5 µM; 2.6% of 200,000 active; AID 932;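 active = activation above the screen-wide mean activation plus 3 SD, cut at about 130% in these data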
Of the large screens only hits and unclear results are named; the others gave an inactive call. The list is not random: actives were taken first. Their share in the collection is about 4.3%.

CSc1cccc(NC(=O)CN(Cc2ccc(Cl)cc2)S(C)(=O)=O)c1	none
CCN(CC)C(=S)Nc1cc(C(=O)OC)ccc1C(=O)OC	none
O=[N+]([O-])c1ccc(C2Oc3ccccc3C3CC(c4ccccc4)=NN32)s1 (centres undefined)	STAT3 activator 133
O=[N+]([O-])c1ccccc1CN1CCN(Cc2c[nH]c3ccccc23)CC1	STAT3 activator 135
COc1ccc(-c2ccc(-c3nnn(CC(C)=O)n3)cc2)cc1	STAT1 act 133
CCOc1cccc(C(=O)Nc2nc(-c3ccc(S(=O)(=O)N4CCOCC4)cc3)cs2)c1	STAT1 blocker 35
O=c1oc2ccccc2cc1-c1cn2ccccc2n1	STAT1 blocker 81, STAT3 inh 96
Cc1[nH]c2ccccc2c1N=Nc1cccc(C(=O)O)c1	STAT1 act 147
COC(=O)c1[nH]c2ccc(C)cc2c1NC(=O)CN1CCCc2ccccc21	STAT3 activator 135
COC(=O)Cn1c(C)nc2c(sc3nc(C)cc(C)c32)c1=O	STAT1 act 141
Clc1ccc(-n2nnnc2SCc2cn3ccccc3n2)cc1	none
O=C(NCc1ccco1)c1ccc2c(c1)C(=O)N(Cc1ccccc1)C2=O	none
N#Cc1ccc(Cl)cc1NC(=O)COC(=O)c1ccc(S(=O)(=O)N2CCCC2)cc1	STAT3 activator 133.8
Cc1nn(C)c(C)c1/C=N/NC(=O)c1csc2ccccc12	none
Cc1cc(C(=O)CSc2nc3ccccc3c(=O)n2C)c(C)n1CC1CCCO1 (centres undefined)	STAT1 blocker 38, STAT3 inh 82
O=C(N/N=C/C1CCCCC1)c1ccccn1	STAT1 act 137
O=C(COC(=O)CCc1ccc(S(=O)(=O)N2CCOCC2)cc1)NCc1ccccc1	none
COC(=O)c1ccc(C(=O)NC(=S)Nc2nc3c(s2)CCCC3)cc1	none
CS(=O)(=O)N(CC(=O)Nc1ccc2c(c1)OCO2)c1ccccc1	none
Cn1cccc1C(=O)C(=O)Nc1ccccc1C(F)(F)F	STAT1 act 139
Clc1ccc(SCc2cn3ccccc3n2)cc1	STAT1 act 133
Cc1occc1C(=O)NNC(=O)c1cccc(F)c1	none
O=S(=O)(/C=C/c1ccccc1)NCc1ccccc1Cl	none
COc1ccc(NC(=S)Nc2cc(C)ccn2)c(OC)c1	STAT3 activator 141, STAT1 act 145
O=C(O)/C=C\C(=O)Nc1ccccc1C#Cc1ccccc1	STAT1 act 140
CCC(C)C(=O)N1CCc2cc(-c3csc(N)n3)ccc21 (centres undefined)	STAT1 act 132
COc1ccc(C(=O)C2CCCN(Cc3cccn3-c3ccc(Cl)cn3)C2)c(OC)c1 (centres undefined)	none
O=C(NC(=S)Nc1ccc2c(c1)OCO2)c1ccccc1	STAT1 act 146
S=C(NCCC1=CCCCC1)NCc1ccco1	none
CN(C)c1ccc(/C=C/C(=O)c2ccccc2O)cc1	none
O=C(O)c1cccc(NC(=S)N/N=C/c2ccccc2OCc2ccc(Br)cc2)c1	none
COc1ccc2c(c1)[nH]c1c(N3CCN(Cc4ccc5c(c4)OCO5)CC3)ncnc12	STAT3 inh 77
COc1cc(OC)c(-c2nc3cnccc3n2C)cc1OC	none
N#CCCN1CCN(C(=O)c2c(N)no[n+]2[O-])CC1	none
Cc1noc(C)c1N=Nc1ccc(Br)cc1C(=O)O	none
Cc1ccc2nc(SC(C)C(=O)N3CCOCC3)[nH]c2c1 (centres undefined)	STAT1 act 145.8
Cc1ccc(C(=O)NCCc2cccs2)cc1	STAT1 blocker 57.6, STAT3 inh 80.7
O=C1CCCc2oc3c(c21)CCCC3	none
O=c1cc(-c2ccccc2[N+](=O)[O-])oc2ccccc12	none
COc1ccc(CCNC(=O)c2sc3cc(C)ccc3c2Cl)cc1	none
CN(C)S(=O)(=O)c1ccc(C(=O)NCCOc2ccccc2)cc1	STAT1 act 130.7
CCCOc1ccc(CN(CCO)CCO)cc1[N+](=O)[O-]	STAT3 activator 133
CC1(C)CN(c2cccc(Br)c2)C1=O	none
Fc1ccc2nc(Nc3ccccc3)sc2c1	STAT1 act 139.7
C/C(NC(=O)c1ccccc1)=C1/C(=O)CC2C1C2(C)C (centres undefined)	STAT1 act 130
CCOC(=O)c1ccc(NC(=O)/C=C/c2cccs2)cc1	STAT1 act 143.1
Nc1ccccc1SCc1cn2ccccc2n1	STAT1 act 146
O=C(Cn1cnc2ccccc2c1=O)c1ccc(Br)cc1	STAT1 act 143.8
